Values belong to the compound of their own block, whether it stands above or below them. Active and inactive are the calls of the source. No cut-off for these calls is given here.
Legend:
Quadruplex DNA [1] = assay: Binding affinity to synthetic BCL2 G4 quadruplex DNA assessed as change in chiral structure at 10 molar equiv to DNA measured after 10 mins by circular dichroism spectroscopic analysis; assay type: nucleic-acid assay
Method in brief: (§1)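 CD spectra of annealed DNA in 20 mM KCl, 5 mM KH2PO4 (pH 7.0). G4 DNAs were at 10 µM and duplex at 15 µM. Ligand (10 mM DMSO stock) was added at 10 molar equivalents. Spectra were recorded 10 min after addition at 20 °C over 230–360 nm, averaged over three scans and baseline corrected.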

Quadruplex DNA [2] = assay: Binding affinity to synthetic c-MYC G4 quadruplex DNA assessed as change in chiral structure at 10 molar equiv to DNA measured after 10 mins by circular dichroism spectroscopic analysis; assay type: nucleic-acid assay; method in brief: as §1
Quadruplex DNA [3] = assay: Binding affinity to synthetic c-KIT1 G4 quadruplex DNA assessed as change in chiral structure at 10 molar equiv to DNA measured after 10 mins by circular dichroism spectroscopic analysis; assay type: nucleic-acid assay; method in brief: as §1
Quadruplex DNA [4] = assay: Binding affinity to human telomeric 23 G4 quadruplex DNA assessed as change in chiral structure at 10 molar equiv to DNA measured after 10 mins by circular dichroism spectroscopic analysis; assay type: nucleic-acid assay; method in brief: as §1
[5] = Binding affinity to synthetic 20-mer hairpin duplex DNA assessed as change in chiral structure at 10 molar equiv to DNA measured after 10 mins by circular dichroism spectroscopic analysis; method in brief: as §1
Quadruplex DNA [6] = assay: Binding affinity to synthetic BCL2 G4 quadruplex DNA assessed as change in melting temperature at 10 molar equiv to DNA measured after 10 mins by circular dichroism melting analysis; assay type: nucleic-acid assay
Method in brief: (§2)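 CD melting of folded DNA (G4 10 µM, duplex 15 µM) in 20 mM KCl, 5 mM KH2PO4 (pH 7.0), without and with 10 molar equivalents of ligand. Tm was taken from curve fitting, and ΔTm = Tm(DNA+ligand) − Tm(DNA). Runs were done in triplicate and averaged.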

Quadruplex DNA [7] = assay: Binding affinity to synthetic c-MYC G4 quadruplex DNA assessed as change in melting temperature at 10 molar equiv to DNA measured after 10 mins by circular dichroism melting analysis; assay type: nucleic-acid assay; method in brief: as §2
Quadruplex DNA [8] = assay: Binding affinity to synthetic c-KIT1 G4 quadruplex DNA assessed as change in melting temperature at 10 molar equiv to DNA measured after 10 mins by circular dichroism melting analysis; assay type: nucleic-acid assay; method in brief: as §2
Quadruplex DNA [9] = assay: Binding affinity to human telomeric 23 G4 quadruplex DNA assessed as change in melting temperature at 10 molar equiv to DNA measured after 10 mins by circular dichroism melting analysis; assay type: nucleic-acid assay; method in brief: as §2
[10] = Binding affinity to synthetic 20-mer hairpin duplex DNA assessed as change in melting temperature at 10 molar equiv to DNA measured after 10 mins by circular dichroism melting analysis; method in brief: as §2
Jurkat [11] = assay: Induction of apoptosis in human Jurkat cells assessed as viable cells at 25 uM measured after 48 hrs by Annexin V-FITC/propidium iodide staining based flow cytometry (reference value: 97%); assay type: functional; details: read-out: Activity
Jurkat [12] = assay: Induction of apoptosis in human Jurkat cells assessed as early apoptotic cells at 25 uM measured after 48 hrs by Annexin V-FITC/propidium iodide staining based flow cytometry (reference value: 0.3%); assay type: functional
Jurkat [13] = assay: Induction of apoptosis in human Jurkat cells assessed as late apoptotic cells at 25 uM measured after 48 hrs by Annexin V-FITC/propidium iodide staining based flow cytometry (reference value: 1.4%); assay type: functional
Jurkat [14] = assay: Down regulation of c-MYC mRNA expression in human Jurkat cells at 25 uM measured after 24 hrs by RT-qPCR analysis relative to control; assay type: functional
Method in brief: (§3)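 Jurkat cells were treated 24 h at 25 µM, and total RNA was extracted with TRI Reagent. 0.5 µg RNA was reverse transcribed with MMLV RT and random primers (22 °C 10 min, 42 °C 60 min). SYBR qPCR ran 40 cycles (95/59/72 °C) in duplicate with GAPDH as reference. Relative expression was calculated by the […] method from at least three independent experiments.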

Jurkat [15] = assay: Down regulation of c-MYC expression in human Jurkat cells at 25 uM measured after 24 hrs by Western blot analysis relative to control; assay type: functional
Method in brief: (§4)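 Jurkat cells treated 24 h at 25 µM were lysed in 50 mM Hepes pH 7.4, 50 mM NaCl, 1% Triton with protease inhibitors. Protein was quantified by Bradford and run on 10% SDS-PAGE to nitrocellulose. Blots were probed with anti-Bcl-2, anti-c-Myc and anti-β-actin and detected by ECL. Densitometry was normalised to β-actin and expressed as % of control; three independent experiments.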

Jurkat [16] = assay: Down regulation of BCL2 expression in human Jurkat cells at 25 uM measured after 24 hrs by Western blot analysis relative to control; assay type: functional; method in brief: as §4
Jurkat [17] = assay: Cytotoxicity against human Jurkat cells assessed as reduction in cell viability at 50 uM measured after 48 hrs by combined MTT and trypan blue staining based cell counting assay; assay type: functional
Method in brief: (§5)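 Cells were seeded at 10^4/well (HDF 10^3), grown 24 h, then treated 48 h at 5–100 µM in 0.5% v/v DMSO. Read-outs were MTT (1 h, 37 °C, absorbance 550 nm; Jurkat handled by centrifugation) combined with trypan blue live/dead counting into a survival index versus untreated cells. IC50 came from nonlinear regression, n = 6 per experiment ×3 (n = 18), mean ± SEM.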

Jurkat [18] = assay: Cytotoxicity against human Jurkat cells assessed as reduction in cell viability measured after 48 hrs by combined MTT and trypan blue staining based cell counting assay; assay type: functional; method in brief: as §5
Jurkat [19] = assay: Cytotoxicity against human Jurkat cells assessed as cell viability at 50 uM measured after 48 hrs by combined MTT and trypan blue staining based cell counting assay relative to control; assay type: functional; details: read-out: Activity; method in brief: as §5
MCF7 = assay: Cytotoxicity against human MCF7 cells assessed as reduction in cell viability measured after 48 hrs by combined MTT assay; assay type: functional, cell-based; details: MCF7, 48 h; method in brief: as §5
HCT-116 = assay: Cytotoxicity against human HCT116 cells assessed as reduction in cell viability measured after 48 hrs by combined MTT assay; assay type: functional, cell-based; details: HCT-116, 48 h; method in brief: as §5
A-375 = assay: Cytotoxicity against human A375 cells assessed as reduction in cell viability measured after 48 hrs by combined MTT assay; assay type: functional, cell-based; details: A-375, 48 h; method in brief: as §5
HaCaT = assay: Cytotoxicity against human HaCaT cells assessed as reduction in cell viability measured after 48 hrs by combined MTT assay; assay type: cell-based; method in brief: as §5
NHDF = assay: Cytotoxicity against HDF cells assessed as reduction in cell viability measured after 48 hrs by combined MTT assay; assay type: cell-based; details: Homo sapiens; method in brief: as §5
Jurkat [20] = assay: Down regulation of BCL2 mRNA expression in human Jurkat cells at 25 uM measured after 24 hrs by RT-qPCR analysis relative to control; assay type: functional; method in brief: as §3
Quadruplex DNA [21] = assay: Binding affinity to synthetic Cy5-fluorescently labeled c-MYC G4 quadruplex DNA by microscale thermophoresis method; assay type: nucleic-acid assay
Method in brief: (§6)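 MST with Cy5-labelled oligonucleotides annealed at 1 µM in 5 mM KH2PO4/20 mM KCl (pH 7.0), then diluted in the same buffer with 0.1% Tween. DNA was held at 40 nM. Ligand was serially diluted 1:2 from a 4 mM DMSO stock and mixed 1:1 with DNA, giving 5% final DMSO. Kd was derived from thermophoresis binding curves.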

Quadruplex DNA [22] = assay: Binding affinity to synthetic Cy5-fluorescently labeled BCL2 G4 quadruplex DNA by microscale thermophoresis method; assay type: nucleic-acid assay; method in brief: as §6
Quadruplex DNA [23] = assay: Binding affinity to synthetic Cy5-fluorescently labeled c-KIT1 G4 quadruplex DNA by microscale thermophoresis method; assay type: nucleic-acid assay; method in brief: as §6
[24] = Binding affinity to synthetic Cy5-fluorescently labeled 20-mer hairpin duplex DNA by microscale thermophoresis method; method in brief: as §6
Quadruplex DNA [25] = assay: Binding affinity to human Cy5-fluorescently labeled telomeric 23 G4 quadruplex DNA by microscale thermophoresis method; assay type: nucleic-acid assay; method in brief: as §6
Quadruplex DNA [26] = assay: Binding affinity to synthetic c-MYC G4 quadruplex DNA up to 5:1 compound/DNA ratio by 1H-NMR analysis; assay type: nucleic-acid assay
Method in brief: (§7)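 1H NMR titration of G4 DNA at 0.2 mM in H2O/D2O 9:1 containing 5 mM KH2PO4, 20 mM KCl, 0.2 mM EDTA (pH 7.0), with DPFGSE water suppression. Ligand aliquots from 20 mM deutero-DMSO stock were added in the tube up to 5:1 ligand/G4. Imino and aromatic proton shifts were monitored.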

Quadruplex DNA [27] = assay: Binding affinity to synthetic BCL2 G4 quadruplex DNA up to 5:1 compound/DNA ratio by 1H-NMR analysis; assay type: nucleic-acid assay; method in brief: as §7

- Activity (Quadruplex DNA [1]): inactive
- Activity (Quadruplex DNA [2]): inactive
- Activity (Quadruplex DNA [3]): inactive
- Activity (Quadruplex DNA [4]): inactive
- Activity [5]: inactive
- ΔTm (Quadruplex DNA [6]): 9.2 °C
- ΔTm (Quadruplex DNA [7]): 7.2 °C
- ΔTm (Quadruplex DNA [8]): 5.2 °C
- ΔTm (Quadruplex DNA [9]): 2.4 °C
- ΔTm [10]: 1.9 °C
Structure (SMILES): CN(C)c1ccc(-c2nc3c4ncn(CCN5CCOCC5)c4ncn3c2NC(C)(C)C)cc1

- ΔTm (Quadruplex DNA [6]): 1.9 °C
- ΔTm (Quadruplex DNA [7]): 1.9 °C
- ΔTm (Quadruplex DNA [8]): 0.8 °C
- ΔTm (Quadruplex DNA [9]): 0.1 °C
- ΔTm [10]: 1.2 °C
Structure (SMILES): CC(C)(C)Nc1c(-c2ccccc2OCCN2CCOCC2)nc2c3ncn(CCN4CCOCC4)c3ncn12

- ΔTm (Quadruplex DNA [6]): 4.9 °C
- ΔTm (Quadruplex DNA [7]): 2.1 °C
- ΔTm (Quadruplex DNA [8]): 1.9 °C
- ΔTm (Quadruplex DNA [9]): 1 °C
- ΔTm [10]: 1.5 °C
Structure (SMILES): CC(C)(C)Nc1c(-c2ccc(N3CCOCC3)cc2)nc2c3ncn(CCN4CCOCC4)c3ncn12
- viability at 25 µM (Jurkat [11]): 79%
- Activity (Jurkat [12]): 8%
- Activity (Jurkat [13]): 9%
- Activity (Jurkat [14]): 27%
- Activity (Jurkat [15]): Active
- Activity (Jurkat [16]): Active
- Activity (Jurkat [17]): Active

- ΔTm (Quadruplex DNA [6]): 2.6 °C
- ΔTm (Quadruplex DNA [7]): 1.9 °C
- ΔTm (Quadruplex DNA [8]): 1 °C
- ΔTm (Quadruplex DNA [9]): 0.7 °C
- ΔTm [10]: 0.5 °C
Structure (SMILES): CC(C)(C)Nc1c(-c2ccccc2F)nc2c3ncn(CCN4CCOCC4)c3ncn12

Further lines, the compound ahead of its results:

Structure (SMILES): CN(C)c1ccc(-c2nc3c4ncn(CCN5CCCC5)c4ncn3c2NC(C)(C)C)cc1
- ΔTm (Quadruplex DNA [6]): 13.4 °C
- ΔTm (Quadruplex DNA [7]): 19.5 °C
- ΔTm (Quadruplex DNA [8]): 7.3 °C
- ΔTm (Quadruplex DNA [9]): 4.8 °C
- ΔTm [10]: 7.5 °C

Structure (SMILES): CN(C)CCCn1cnc2c1ncn1c(NC(C)(C)C)c(-c3ccc(N(C)C)cc3)nc21
- ΔTm (Quadruplex DNA [6]): 16.9 °C
- ΔTm (Quadruplex DNA [7]): > 25 °C
- ΔTm (Quadruplex DNA [8]): 11.9 °C
- ΔTm (Quadruplex DNA [9]): 7.2 °C

Structure (SMILES): CN(C)CCCOc1ccccc1-c1nc2c3ncn(CCCN(C)C)c3ncn2c1NC(C)(C)C
- ΔTm (Quadruplex DNA [6]): 7.8 °C
- ΔTm (Quadruplex DNA [7]): > 25 °C
- ΔTm (Quadruplex DNA [8]): 4.5 °C
- ΔTm (Quadruplex DNA [9]): 5.7 °C
- ΔTm [10]: 3.5 °C

Structure (SMILES): CC(C)(C)Nc1c(-c2ccc(N3CCOCC3)cc2)nc2c3ncn(CCN4CCCC4)c3ncn12
- ΔTm (Quadruplex DNA [6]): 9.1 °C
- ΔTm (Quadruplex DNA [7]): 8.7 °C
- ΔTm (Quadruplex DNA [8]): 2.9 °C
- ΔTm (Quadruplex DNA [9]): 2.2 °C
- ΔTm [10]: 6 °C

Structure (SMILES): CN(C)CCCn1cnc2c1ncn1c(NC(C)(C)C)c(-c3ccc(Cl)cc3)nc21
- ΔTm (Quadruplex DNA [6]): 6.7 °C
- ΔTm (Quadruplex DNA [7]): 12.8 °C
- ΔTm (Quadruplex DNA [8]): 2.8 °C
- ΔTm (Quadruplex DNA [9]): 2.4 °C
- ΔTm [10]: -0.5 °C
- Activity (Jurkat [18]): Dose-dependent effect
- IC50 (Jurkat [18]): 17 µM
- viability at 50 µM (Jurkat [19]): 25%
- IC50 (MCF7): > 100 µM
- IC50 (HCT-116): > 100 µM
- IC50 (A-375): > 100 µM
- IC50 (HaCaT): > 100 µM
- IC50 (NHDF): 80 µM
- viability at 25 µM (Jurkat [11]): 0.5%
- Activity (Jurkat [12]): 0.5%
- Activity (Jurkat [13]): 99%
- Activity (Jurkat [14]): 66%
- Activity (Jurkat [20]): 67%
- Activity (Jurkat [15]): 50%
- Activity (Jurkat [16]): 40%
- Kd (Quadruplex DNA [21]): 26 µM
- Kd (Quadruplex DNA [22]): 60 µM
- Kd (Quadruplex DNA [23]): 51 µM
- Activity [24]: inactive
- Activity (Quadruplex DNA [25]): inactive
- Activity (Quadruplex DNA [26]): Active
- Activity (Quadruplex DNA [27]): Active

Structure (SMILES): CN(C)c1ccc(-c2nc3c4ncn(CCCNC(=N)N)c4ncn3c2NC(C)(C)C)cc1
- ΔTm (Quadruplex DNA [6]): 2.8 °C
- ΔTm (Quadruplex DNA [7]): 2.5 °C
- ΔTm (Quadruplex DNA [8]): 2.1 °C
- ΔTm (Quadruplex DNA [9]): 0.6 °C
- ΔTm [10]: 0.2 °C

— ChEMBL document CHEMBL4402513, “Bio-Inspired Dual-Selective BCL-2/c-MYC G-Quadruplex Binders: Design, Synthesis, and Anticancer Activity of Drug-like Imidazo[2,1-i]purine Derivatives” (J Med Chem, 2020)
